# What was measured:
# Liver microsome [1] = assay: Drug metabolism in Sprague-Dawley rat liver microsomes assessed as hydroxylated product formation after 60 mins by LC-MS analysis; assay type: ADME; conditions: 1 h
# Summary of the method: (§1)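 Single enantiomers incubated with male rat, cynomolgus monkey or human liver microsomes (1 mg/mL) plus cytosol (2 mg/mL). Cofactors: NADPH 5 mM, MgCl2 8 mM, GSH 2 mM and UDPGA 2 mM, in 0.1 M phosphate, pH 7.4, at 37 °C for 60 min. Precipitated with 2% formic acid in acetonitrile, dried, reconstituted, and analysed by LC/MS (C18, 10–40% acetonitrile/5 mM ammonium acetate).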
# [2] = Elimination half life in Sprague-Dawley rat at 2 mg/kg, iv administered as bolus dose; assay type: ADME, organism-based; set-up: dose 2 mg/kg, route intravenous; conditions: in vivo, read-out: beta t1/2 (converted)
# Summary of the method: (§2)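 Male Sprague-Dawley rats (n=3 per group), jugular/femoral cannulated, fed. Single IV bolus of 2 mg/kg in 5% dextrose/0.5% lactic acid, pH 3.5, at 1 mL/kg. Jugular blood sampled 0–1440 min into EDTA. Plasma measured by LC/MS/MS (LOQ 1 ng/mL, BLQ set to zero). Non-compartmental analysis with linear trapezoidal AUC; CL = Dose/AUC0-∞, Vdss = MRT·CL, t1/2 = 0.693/λ.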
# [3] = Retention time of the compound by HPLC analysis; assay type: physicochemical
# [4] = molecular target: Phosphatidylinositol 4,5-bisphosphate 3-kinase catalytic subunit alpha isoform (Homo sapiens) (UniProt P42336); assay: Binding affinity to PI3K-alpha (unknown origin) by fluorescence polarization assay
# Sequence of Phosphatidylinositol 4,5-bisphosphate 3-kinase catalytic subunit alpha isoform (Homo sapiens) (P42336 whole entry, canonical isoform): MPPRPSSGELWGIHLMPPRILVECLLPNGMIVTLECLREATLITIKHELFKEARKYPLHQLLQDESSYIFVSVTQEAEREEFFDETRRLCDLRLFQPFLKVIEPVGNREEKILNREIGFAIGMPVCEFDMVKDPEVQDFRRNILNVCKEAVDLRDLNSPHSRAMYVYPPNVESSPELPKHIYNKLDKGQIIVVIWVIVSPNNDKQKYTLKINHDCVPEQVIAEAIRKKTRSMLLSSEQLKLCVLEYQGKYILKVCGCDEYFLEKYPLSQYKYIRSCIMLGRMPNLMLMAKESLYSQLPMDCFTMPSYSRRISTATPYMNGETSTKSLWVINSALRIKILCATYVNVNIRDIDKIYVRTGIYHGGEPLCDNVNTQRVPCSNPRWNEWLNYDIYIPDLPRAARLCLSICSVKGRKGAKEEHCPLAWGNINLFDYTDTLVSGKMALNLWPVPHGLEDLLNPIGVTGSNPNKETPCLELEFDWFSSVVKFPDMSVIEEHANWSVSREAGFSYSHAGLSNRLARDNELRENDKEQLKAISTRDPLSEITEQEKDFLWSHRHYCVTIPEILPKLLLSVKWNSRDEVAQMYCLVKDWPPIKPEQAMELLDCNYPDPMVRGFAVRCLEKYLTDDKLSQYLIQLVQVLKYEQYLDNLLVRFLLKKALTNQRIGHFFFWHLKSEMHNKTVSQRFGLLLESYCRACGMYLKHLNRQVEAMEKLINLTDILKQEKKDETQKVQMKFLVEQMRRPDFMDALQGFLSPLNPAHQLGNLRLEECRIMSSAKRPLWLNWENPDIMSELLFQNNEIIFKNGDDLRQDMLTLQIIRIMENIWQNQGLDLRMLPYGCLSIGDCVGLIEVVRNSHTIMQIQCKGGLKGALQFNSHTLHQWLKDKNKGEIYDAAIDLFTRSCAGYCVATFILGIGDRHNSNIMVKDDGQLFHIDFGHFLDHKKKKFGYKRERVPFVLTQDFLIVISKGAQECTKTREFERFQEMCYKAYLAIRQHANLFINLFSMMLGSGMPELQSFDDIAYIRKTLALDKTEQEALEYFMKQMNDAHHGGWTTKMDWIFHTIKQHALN
# [5] = Volume of distribution at steady state in Sprague-Dawley rat at 2 mg/kg, iv administered as bolus dose; assay type: ADME, organism-based; set-up: dose 2 mg/kg, route intravenous; conditions: in vivo, read-out: Vdss; summary of the method: as §2
# [6] = molecular target: Phosphatidylinositol 4,5-bisphosphate 3-kinase catalytic subunit gamma isoform (Homo sapiens) (UniProt P48736); assay: Binding affinity to PI3K-gamma (unknown origin) by fluorescence polarization assay
# Sequence of Phosphatidylinositol 4,5-bisphosphate 3-kinase catalytic subunit gamma isoform (Homo sapiens) (P48736 whole entry, looked up, canonical isoform): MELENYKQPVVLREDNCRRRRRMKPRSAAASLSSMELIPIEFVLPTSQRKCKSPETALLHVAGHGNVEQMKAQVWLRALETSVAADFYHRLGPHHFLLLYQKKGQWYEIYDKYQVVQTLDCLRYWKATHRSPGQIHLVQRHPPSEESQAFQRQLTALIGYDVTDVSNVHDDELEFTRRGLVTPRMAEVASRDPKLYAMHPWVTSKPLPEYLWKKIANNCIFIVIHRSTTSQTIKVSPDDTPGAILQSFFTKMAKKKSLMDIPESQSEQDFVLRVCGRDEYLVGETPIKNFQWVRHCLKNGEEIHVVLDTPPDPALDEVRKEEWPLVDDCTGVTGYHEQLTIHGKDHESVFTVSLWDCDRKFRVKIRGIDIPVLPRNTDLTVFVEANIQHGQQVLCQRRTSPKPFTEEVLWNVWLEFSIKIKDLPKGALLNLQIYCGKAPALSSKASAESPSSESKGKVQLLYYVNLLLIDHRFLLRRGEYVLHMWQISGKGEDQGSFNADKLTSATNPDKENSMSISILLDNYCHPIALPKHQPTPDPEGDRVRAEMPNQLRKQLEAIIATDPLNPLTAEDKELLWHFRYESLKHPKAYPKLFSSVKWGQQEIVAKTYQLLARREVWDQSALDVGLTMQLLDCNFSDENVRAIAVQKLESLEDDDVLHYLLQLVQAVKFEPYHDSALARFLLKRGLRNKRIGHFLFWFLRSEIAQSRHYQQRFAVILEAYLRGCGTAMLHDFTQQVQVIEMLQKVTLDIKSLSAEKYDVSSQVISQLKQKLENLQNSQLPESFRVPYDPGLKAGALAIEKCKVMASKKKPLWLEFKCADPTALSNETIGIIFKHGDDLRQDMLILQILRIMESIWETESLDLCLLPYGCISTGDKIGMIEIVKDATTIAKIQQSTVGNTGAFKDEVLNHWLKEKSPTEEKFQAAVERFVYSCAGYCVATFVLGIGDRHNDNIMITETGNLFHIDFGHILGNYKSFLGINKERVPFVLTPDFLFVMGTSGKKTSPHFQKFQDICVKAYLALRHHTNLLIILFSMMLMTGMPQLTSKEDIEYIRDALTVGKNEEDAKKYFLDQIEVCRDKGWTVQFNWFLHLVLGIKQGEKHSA
# [7] = AUC (0 to infinity) in Sprague-Dawley rat at 2 mg/kg, iv administered as bolus dose; assay type: ADME, organism-based; set-up: time infinity, dose 2 mg/kg, route intravenous; conditions: plasma; summary of the method: as §2
# Liver microsome [8] = assay: Drug metabolism in human liver microsomes assessed as hydroxylated product formation after 60 mins by LC-MS analysis; assay type: ADME; conditions: 1 h; summary of the method: as §1
# [9] = Systemic clearance in Sprague-Dawley rat at 2 mg/kg, iv administered as bolus dose; assay type: ADME, organism-based; set-up: dose 2 mg/kg, route intravenous; conditions: in vivo; summary of the method: as §2
# Liver microsome [10] = assay: Drug level in human liver microsomes treated with 1-(4-(4-(3-oxa-8-azabicyclo[3.2.1]octan-8-yl)-6-morpholino-1,3,5-triazin-2-yl)phenyl)-3-(pyridin-4-yl)urea at 0.02 mM after 60 mins by 1H-13C-HSQC spectra analysis; assay type: ADME; conditions: 20 µM
# Summary of the method: (§3)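 Human liver microsomes at 1 mg/mL protein with substrate at 0.02 mM, 5 mM NADPH and 8 mM MgCl2 in 0.1 M potassium phosphate, pH 7.4. Incubated at 37 °C for 60 min. Stopped with 2% formic acid in acetonitrile and centrifuged. Metabolite isolated by semi-preparative C18 HPLC, then characterised by LC/MS (C18, acetonitrile/5 mM ammonium acetate gradient) and NMR.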
# [11] = Drug metabolism in cynomolgus monkey liver microsomes assessed as hydroxylated product formation after 60 mins by LC-MS analysis; assay type: ADME, Macaca fascicularis; conditions: 1 h; summary of the method: as §1
# Rattus norvegicus = assay: Drug level in Sprague-Dawley rat at 2 mg/kg, iv; conditions: in vivo
# Liver microsome [12] = assay: Drug level in human liver microsomes treated with 1-(4-(4-(3-oxa-8-azabicyclo[3.2.1]octan-8-yl)-6-morpholino-1,3,5-triazin-2-yl)phenyl)-3-(pyridin-4-yl)urea by NMR analysis; assay type: ADME
# Summary of the method: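 Metabolite isolated from the human liver microsome incubation and quantified by 1H NMR. A calibration curve was built from parent-compound spectra at 5 concentrations, using the averaged integration of aromatic protons (δ 8.37, 8.30, 7.55, 7.44). Metabolite concentration was read from that curve; spectra were referenced to residual solvent.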
# [13] = molecular target: Serine/threonine-protein kinase mTOR (Homo sapiens) (UniProt P42345); assay: Binding affinity to mTOR (unknown origin) by DELFIA
# Liver microsome [14] = assay: Drug level in human liver microsomes treated with 1-(4-(4-(3-oxa-8-azabicyclo[3.2.1]octan-8-yl)-6-morpholino-1,3,5-triazin-2-yl)phenyl)-3-(pyridin-4-yl)urea at 0.02 mM after 60 mins by LC-MS analysis; assay type: ADME; conditions: 1 h, 20 µM; summary of the method: as §3
# [15] = Drug level in cynomolgus monkey liver microsomes treated with 1-(4-(4-(3-oxa-8-azabicyclo[3.2.1]octan-8-yl)-6-morpholino-1,3,5-triazin-2-yl)phenyl)-3-(pyridin-4-yl)urea at 0.02 mM after 60 mins by LC-MS analysis; assay type: ADME, Macaca fascicularis; conditions: 1 h, 20 µM
# Liver microsome [16] = assay: Drug metabolism in human liver microsomes assessed as (1R,5R,6R)-1-(4-(4-(6-hydroxy-3-oxa-8-azabicyclo[3.2.1]octan-8-yl)-6-morpholino-1,3,5-triazin-2-yl)phenyl)-3-(pyridin-4-yl)urea formation at 0.02 mM after 60 mins by 1H-13C-HSQC spectra analysis; conditions: 20 µM
# Liver microsome [17] = assay: Drug metabolism in human liver microsomes assessed as (rac)-1-(4-(4-(6-hydroxy-3-oxa-8-azabicyclo[3.2.1]octan-8-yl)-6-morpholino-1,3,5-triazin-2-yl)phenyl)-3-(pyridin-4-yl)urea formation at 0.02 mM after 60 mins by LC-MS analysis; assay type: ADME; conditions: 1 h, 20 µM
# Summary of the method: (§4)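 Parent at 0.02 mM was incubated with human liver microsomes (1 mg/mL protein) in 0.1 M potassium phosphate pH 7.4 with 5 mM NADPH and 8 mM MgCl₂, at 37 °C for 60 min. Reactions were quenched with 2% formic acid in acetonitrile and the metabolite isolated by semi-preparative C18 HPLC. Identity was checked by LC/MS on C18 with an acetonitrile/5 mM ammonium acetate gradient.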
# Liver microsome [18] = assay: Drug metabolism in human liver microsomes assessed as (1R,5R,6R)-1-(4-(4-(6-hydroxy-3-oxa-8-azabicyclo[3.2.1]octan-8-yl)-6-morpholino-1,3,5-triazin-2-yl)phenyl)-3-(pyridin-4-yl)urea formation at 0.02 mM after 60 mins by 1H-13C-HSQC spectra analysis; assay type: ADME; conditions: 20 µM; summary of the method: as §4
# [19] = Drug metabolism in cynomolgus monkey liver microsomes assessed as (rac)-1-(4-(4-(6-hydroxy-3-oxa-8-azabicyclo[3.2.1]octan-8-yl)-6-morpholino-1,3,5-triazin-2-yl)phenyl)-3-(pyridin-4-yl)urea formation at 0.02 mM after 60 mins by LC-MS analysis; assay type: ADME, Macaca fascicularis; conditions: 1 h, 20 µM
smiles,measurement,setting,value
O=C(Nc1ccncc1)Nc1ccc(-c2nc(N3CCOCC3)nc(N3[C@@H]4COC[C@H]3[C@@H](O)C4)n2)cc1,Stability,Liver microsome [1],Stable
same,half-life,[2],12 min
same,Retention_time,[3],13.4 min
same,Activity,[4],9 nM
same,Vd,[5],0.9 L/kg
same,Activity,[6],93 nM
same,AUC(0-inf),[7],283 ng·h/mL
same,Drug metabolism,Liver microsome [8],metabolite_detected
same,clearance,[9],123 mL/min/kg
same,Drug metabolism,Liver microsome [10],metabolite_detected
same,Drug metabolism,[11],metabolite_detected
same,Drug uptake,Rattus norvegicus,metabolite_not_detected
O=C(Nc1ccncc1)Nc1ccc(-c2nc(N3CCOCC3)nc(N3C4COCC3C(O)C4)n2)cc1 (racemic),Drug uptake,Liver microsome [12],1.72 mM
same,Activity,[13],0.8 nM
same,Drug metabolism,Liver microsome [14],metabolite_detected
same,Activity,[4],4 nM
same,Drug metabolism,[15],metabolite_detected
same,Activity,[6],33 nM
O=C(Nc1ccncc1)Nc1ccc(-c2nc(N3CCOCC3)nc(N3C4CCC3COC4)n2)cc1 [PKI-179],Activity,[13],0.5 nM
same,Drug metabolism,Liver microsome [16],metabolite_detected
same,half-life,[2],54 min
same,Activity,[4],8 nM
same,Vd,[5],2.4 L/kg
same,Activity,[6],51 nM
same,AUC(0-inf),[7],867 ng·h/mL
same,clearance,[9],38.3 mL/min/kg
same,Drug metabolism,Liver microsome [17],metabolite_detected
same,Drug metabolism,Liver microsome [18],metabolite_detected
same,Drug uptake,Rattus norvegicus,metabolite_not_detected
same,Drug metabolism,[19],metabolite_detected
O=C(Nc1ccncc1)Nc1ccc(-c2nc(N3CCOCC3)nc(N3[C@H]4COC[C@@H]3[C@H](O)C4)n2)cc1,Stability,Liver microsome [1],Stable
same,half-life,[2],42 min
same,Retention_time,[3],10.2 min
same,Activity,[4],4 nM
same,Vd,[5],1.5 L/kg
same,Activity,[6],50 nM
same,AUC(0-inf),[7],315 ng·h/mL
same,Drug metabolism,Liver microsome [8],metabolite_not_detected
same,clearance,[9],107 mL/min/kg
same,Drug metabolism,Liver microsome [10],metabolite_detected
same,Drug metabolism,[11],metabolite_not_detected
same,Drug uptake,Rattus norvegicus,metabolite_not_detected
